Measurements: ChEMBL document CHEMBL1152615, “Cytosporones, coumarins, and an alkaloid from the endophytic fungus Pestalotiopsis sp. isolated from the Chinese mangrove plant Rhizophoramucronata” (Bioorg Med Chem, 2009)
The source made the active and inactive calls.

Tests used:
Type in all cases: functional, cell-based
[1] = test system: L5178Y; assay: Cytotoxicity against mouse L5178Y cells
Method in brief: (§1)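 MTT assay. Cells kept in RPMI-1640 with Na-carbonate (pH 7.2) plus 10% FCS, at 37 °C under humidified 5% CO2/95% air. Seeded at 1500 cells/mL and exposed for 72 h to compounds in DMSO at several concentrations, with an initial test concentration of 10 µg/mL. MTT added for 3 h, then DMSO for 1 h to lyse cells; absorbance read at 595 nm. Negative control was medium with 0.1% EGMME/DMSO.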

[2] = test system: PC-12; assay: Cytotoxicity against rat PC12 cells; method in brief: as §1
[3] = test system: HeLa; assay: Cytotoxicity against human HeLa cells; method in brief: as §1

Measured: Activity

CC(O)CCCCCC1OC(=O)Cc2cc(O)cc(O)c21 (centres undefined)
inactive: all assays above

COc1cc(OC)c2oc(=O)c(CC(C)O)cc2c1 (centres undefined)
inactive: all assays above

COc1cc(O)cc2cc(CO)c(=O)oc12
inactive: all assays above

CC(=O)OC(C)CCCCCC1OC(=O)Cc2cc(O)cc(O)c21 (centres undefined)
inactive: all assays above

COC(=O)Cc1cc(O)cc(O)c1C(=O)CCCCCC(C)O (centres undefined)
inactive: all assays above

CC(=O)OCCCCCCCC1OC(=O)Cc2cc(O)cc(O)c21 (centres undefined)
inactive: all assays above

CCCCCCCC1OC(=O)Cc2cc(O)cc(O)c21 (centres undefined)
inactive: all assays above

COc1cc(OC)c2oc(=O)c(CC(O)CO)cc2c1 (centres undefined)
inactive: all assays above

COc1cc(OC)c2oc(=O)c(C(O)C(C)O)cc2c1 (centres undefined)
inactive: all assays above

COc1cc(OC)c2oc(=O)c(CO)cc2c1
inactive: all assays above

CCCCCCCC(=O)c1c(O)cc(O)cc1CC(=O)OC
inactive: all assays above

COc1cc(O)c2oc(=O)c(CC(O)CO)cc2c1 (centres undefined)
inactive: all assays above

CCOC(=O)Cc1cc(O)cc(O)c1C(=O)CCCCCC(C)O (centres undefined)
inactive: all assays above
